Data taken from ChEMBL document CHEMBL2169868, “Flavone-based novel antidiabetic and antidyslipidemic agents” (J Med Chem, 2012).

Tests used:
Mus musculus [1] = assay: Antidiabetic activity in diabetic C57BL/KsJ db/db mouse model assessed as improvement in glucose tolerance in hyperglycemia at 1 mg/kg, po measured 2 hrs post dose; type: functional
Mus musculus [2] = assay: Antidiabetic activity in diabetic C57BL/KsJ db/db mouse model assessed as improvement in glucose tolerance in hyperglycemia at 100 mg/kg, po measured 2 hrs post dose; type: functional
Mus musculus [3] = assay: Antihyperglycemic activity in diabetic C57BL/KsJ db/db mouse model assessed as reduction in hyperglycemia at 25 mg/kg, po qd for 10 days; type: functional; set-up: scale not given: the % may be the effect or the level left
In short: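 db/db mice (C57BL/KsJ, 12−18 weeks, 40−50 g, glucose 200−350 mg/dL), housed at 23 ± 2.0 °C on a 12 h light cycle. Oral dosing daily for 10 days. Blood glucose checked each morning through day 9. Body weight recorded daily from day 1 to day 10. Mean % change versus vehicle, 5 mice per group; Student t test.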

Syrian golden hamster [4] = assay: Antidyslipidemic activity in high fructose and high-fat diet fed dyslipidemic Syrian golden hamster model assessed as increase in lipoprotein lipase level at 10 mg/kg/day, po for 7 day, po; type: functional, Mesocricetus auratus
In short: (§1)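 Syrian golden hamsters fed high-fructose high-fat diet; oral dosing in 1% gum acacia at 10, 30, 100 mg/kg (or 25 mg/kg) for 7 days, sham control given vehicle; plasma TG, cholesterol, LDL-C, HDL-C, glycerol and NEFA (kits), lipoprotein lipase activity and body weight; % change versus HFD control, six hamsters per group.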

Mus musculus [5] = assay: Antidyslipidemic activity in diabetic C57BL/KsJ db/db mouse model assessed as increase in plasma HDL-cholesterol level at 25 mg/kg, po qd for 10 days; type: functional
In short: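 db/db mice (blood glucose 200−350, TG 170−250, cholesterol 170−250, HDL-C 32−40 mg/dL) dosed orally at 25 mg/kg daily for 10 days; retro-orbital blood taken on day 11 for plasma TG, cholesterol and HDL-C (and HDL-C/CHOL ratio); mean % change versus vehicle control, 5 mice per group; Student t test.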

Mus musculus [6] = assay: Antidiabetic activity in diabetic C57BL/KsJ db/db mouse model assessed as improvement in glucose tolerance in hyperglycemia at 3 mg/kg, po measured 2 hrs post dose; type: functional
[7] = Cmax in Sprague-Dawley rat at 2.5 mg/kg, iv by LC-MS/MS method; type: ADME, organism-based; set-up: dose 2.5 mg/kg, route intravenous; conditions: in vivo
In short: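 Male Sprague−Dawley rats given a single 2.5 mg/kg iv dose; one formulation was DMF/PG/water (2:4:4), 0.2 μ filtered. Blood drawn from 0.08 to 48 h. Plasma assayed by LC-MS/MS with linear range 0.78−400 ng/mL.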

Syrian golden hamster [8] = assay: Antidyslipidemic activity in high fructose and high-fat diet fed dyslipidemic Syrian golden hamster model assessed as reduction in glycerol level at 30 mg/kg/day, po for 7 day, po; type: functional, Mesocricetus auratus; set-up: scale not given: the % may be the effect or the level left; in short: as §1
Syrian golden hamster [9] = assay: Antidyslipidemic activity in high fructose and high-fat diet fed dyslipidemic Syrian golden hamster model assessed as reduction in glycerol level at 100 mg/kg/day, po for 7 days; type: functional, Mesocricetus auratus; set-up: scale not given: the % may be the effect or the level left; in short: as §1
Syrian golden hamster [10] = assay: Antidyslipidemic activity in high fructose and high-fat diet fed dyslipidemic Syrian golden hamster model assessed as increase in HDL-cholesterol level at 30 mg/kg/day, po for 7 day, po; type: functional, Mesocricetus auratus; in short: as §1
Syrian golden hamster [11] = assay: Antidyslipidemic activity in high fructose and high-fat diet fed dyslipidemic Syrian golden hamster model assessed as increase in HDL-cholesterol level at 10 mg/kg/day, po for 7 day, po; type: functional, Mesocricetus auratus; in short: as §1
Syrian golden hamster [12] = assay: Antidyslipidemic activity in high fructose and high-fat diet fed dyslipidemic Syrian golden hamster model assessed as reduction in body weight at 25 mg/kg/day for 7 days; type: functional, Mesocricetus auratus; set-up: scale not given: the % may be the effect or the level left; in short: as §1
Syrian golden hamster [13] = assay: Reduction in body weight in high fructose and high-fat diet fed dyslipidemic Syrian golden hamster model at 30 mg/kg/day, po for 7 days; type: functional, Mesocricetus auratus; set-up: scale not given: the % may be the effect or the level left
In short: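 HFD-fed Syrian golden hamsters, six per group, fed a high-fructose diet. Oral dosing in 1% gum acacia for 7 days. Sham group received vehicle. Plasma TG was measured and body weight tracked. Results given as % change versus HFD control.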

Cmax [7]: 523 ng/mL
SMILES: CC(C)(C)NC[C@H](O)COc1ccc2c(=O)cc(-c3cc(OCc4ccccc4)cc(OCc4ccccc4)c3)oc2c1
Activity (Mus musculus [1]): 21.46%
Activity (Mus musculus [2]): 59.4%
Activity (Mus musculus [3]): 55.4%
Activity (Syrian golden hamster [4]): 13.2%
Activity (Mus musculus [5]): 33.2%
Activity (Mus musculus [6]): 35.1%
Activity (Syrian golden hamster [8]): 25.7%
Activity (Syrian golden hamster [9]): 50.5%
Activity (Syrian golden hamster [10]): 21%
Activity (Syrian golden hamster [11]): 9.37%
Activity (Syrian golden hamster [12]): 14.3%
Activity (Syrian golden hamster [13]): 10.2%
